From ChEMBL document CHEMBL3351250, “Modified salicylanilide and 3-phenyl-2H-benzo[e][1,3]oxazine-2,4(3H)-dione derivatives as novel inhibitors of osteoclast differentiation and bone resorption” (J Med Chem, 2014)
pIC50: −log10 of the molar value. Calls of active or inactive are those of the source. No cut-off for these calls is given here.

Experiments:
[1] = Cytotoxicity against mouse RAW264.7 cells assessed as survival rate at 10 uM after 24 hrs by MTT assay; format: cell-based; settings: read-out: Activity
Method in brief: (§1)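 Cells at 1 × 10⁴/well in DMEM + 10% FBS, exposed to compounds for 24 h at 37 °C, 5% CO₂. After PBS washes, MTT (0.5 mg/mL in medium) added for 1 h at 37 °C; formazan dissolved in DMSO, absorbance read at 540 nm. Viability expressed as % of DMSO control; CC₅₀ is the concentration giving 50% loss of mean viability (N = 3).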

[2] = Cytotoxicity against mouse RAW264.7 cells assessed as reduction in survival rate after 24 hrs by MTT assay; format: cell-based; method in brief: as §1
RAW264.7 [3] = assay: Inhibition of RANKL-induced osteoclastogenesis in mouse RAW264.7 cells assessed as TRAP+ multinucleated cells level at 10 uM incubated for 4 days by TRAP staining assay; format: functional; design: scale not given: the % may be the effect or the level left
Method in brief: (§2)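 Cells plated at 1 × 10³ (96-well) or 5 × 10⁴ (48-well) in α-MEM with 10% FBS, 2 mM […], 100 ng/mL recombinant murine RANKL and compound for 4 days; medium changed on day 2. Fixed in acetone/citrate/formaldehyde for 5 min and TRAP-stained. TRAP⁺ cells with >5 nuclei counted by light microscopy, expressed as % of the RANKL-only group.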

RAW264.7 [4] = assay: Inhibition of RANKL-induced osteoclastogenesis in mouse RAW264.7 cells assessed as TRAP+ multinucleated cells level incubated for 4 days by TRAP staining assay; format: functional, cell-based; settings: RAW264.7, 96 h
Method in brief: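 RAW264.7 cells in α-MEM with 10% FBS, 2 mM […], 100 ng/mL recombinant soluble murine RANKL and a range of compound concentrations for 4 days, with medium changed on day 2. Cells fixed in acetone/citrate/formaldehyde for 5 min and TRAP-stained. Cells with >5 nuclei counted by light microscopy and expressed as % of RANKL-only; IC50 is 50% inhibition.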

RAW264.7 [5] = assay: Cytotoxicity against mouse RAW264.7 cells assessed as survival rate at 5 and 10 uM after 24 hrs by MTT assay; format: cell-based; settings: raw264.7, 24 h; method in brief: as §1
RAW264.7 [6] = assay: Inhibition of RANKL-induced osteoclastogenesis in mouse RAW264.7 cells assessed as TRAP+ multinucleated cells level at 5 uM incubated for 4 days by TRAP staining assay; format: functional; design: scale not given: the % may be the effect or the level left; method in brief: as §2
RAW264.7 [7] = assay: Inhibition of RANKL-induced osteoclastogenesis in mouse RAW264.7 cells assessed as TRAP+ multinucleated cells level at […] incubated for 4 days by TRAP staining assay; format: functional; design: scale not given: the % may be the effect or the level left
RAW264.7 [8] = assay: Inhibition of RANKL-induced osteoclastogenesis in mouse RAW264.7 cells assessed as TRAP+ multinucleated cells level at 2.5 uM incubated for 4 days by TRAP staining assay; format: functional; design: scale not given: the % may be the effect or the level left; method in brief: as §2
RAW264.7 [9] = assay: Inhibition of RANKL-induced osteoclastogenesis in mouse RAW264.7 cells assessed as reduction in TRAP activity incubated for 4 days by TRAP staining assay; format: functional, cell-based; settings: for pIC50: RAW264.7, 96 h
Method in brief: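 RAW264.7 cells were RANKL-differentiated (100 ng/mL recombinant soluble murine RANKL in α-MEM/10% FBS, compounds at various concentrations, 4 days, medium changed day 2). TRAP activity was read with 2 mg/mL 4-nitrophenyl phosphate in 0.09 M citrate buffer for 15 min at 37 °C, stopped with 0.1 N NaOH. Expressed as % of RANKL-only; IC50 is 50% inhibition.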

RAW264.7 [10] = assay: Inhibition of RANKL-induced NFATc1 mRNA expression in mouse RAW264.7 cells at 5 to […] pre-treated for 1 hr before RANKL stimulation measured after 24 to 48 hrs by RT-PCR method; format: functional, cell-based
RAW264.7 [11] = assay: Inhibition of RANKL-induced c-fos mRNA expression in mouse RAW264.7 cells at 5 to […] pre-treated for 1 hr before RANKL stimulation measured after 24 to 48 hrs by RT-PCR method; format: functional, cell-based
RAW264.7 [12] = assay: Inhibition of RANKL-induced DC-STAMP mRNA expression in mouse RAW264.7 cells at 5 to […] pre-treated for 1 hr before RANKL stimulation measured after 24 to 48 hrs by RT-PCR method; format: functional, cell-based
RAW264.7 [13] = assay: Inhibition of RANKL-induced TRAP mRNA expression in mouse RAW264.7 cells at 5 to […] pre-treated for 1 hr before RANKL stimulation measured after 24 to 48 hrs by RT-PCR method; format: functional, cell-based
RAW264.7 [14] = assay: Inhibition of RANKL-induced cathepsin K mRNA expression in mouse RAW264.7 cells at 5 to […] pre-treated for 1 hr before RANKL stimulation measured after 24 to 48 hrs by RT-PCR method; format: functional, cell-based
RAW264.7 [15] = assay: Inhibition of RANKL-induced MMP9 mRNA expression in mouse RAW264.7 cells at 5 to […] pre-treated for 1 hr before RANKL stimulation measured after 24 to 48 hrs by RT-PCR method; format: functional, cell-based
RAW264.7 [16] = assay: Inhibition of RANKL-induced NFATc1 protein expression in mouse RAW264.7 cells nuclear extracts at 5 to […] pre-treated for 1 hr before RANKL stimulation measured after 24 hrs by Western blotting method; format: functional, cell-based
RAW264.7 [17] = assay: Inhibition of RANKL-induced NFkappaB protein expression in mouse RAW264.7 cells nuclear extracts at 5 to […] pre-treated for 1 hr before RANKL stimulation measured after 24 hrs by Western blotting method; format: functional, cell-based
RAW264.7 [18] = assay: Inhibition of RANKL-induced NFkappaB protein expression in mouse RAW264.7 cells nuclear extracts assessed as NFkappaB level at 5 uM pre-treated for 1 hr before RANKL stimulation measured after 24 hrs by Western blotting method relative to TBP protein; format: functional
Method in brief: (§3)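 Cells (1 × 10⁶ per 6 cm plate) attached 24 h in DMEM/10% FBS. Pretreated with compound in α-MEM/10% FBS for 1 h, then RANKL 100 ng/mL for 24 h. Nuclear extracts (18 μg) run on 12% SDS-PAGE and blotted with monoclonal anti-NFATc1 or anti-NF-κB (1:1000, 12 h, 4 °C) plus HRP secondary, ECL detection. Band signal normalized to TATA-box binding protein.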

RAW264.7 [19] = assay: Inhibition of RANKL-induced NFkappaB protein expression in mouse RAW264.7 cells nuclear extracts assessed as NFkappaB level at […] pre-treated for 1 hr before RANKL stimulation measured after 24 hrs by Western blotting method relative to TBP protein; format: functional
RAW264.7 [20] = assay: Inhibition of RANKL-induced NFATc1 protein expression in mouse RAW264.7 cells nuclear extracts assessed as NFATc1 level at 5 uM pre-treated for 1 hr before RANKL stimulation measured after 24 hrs by Western blotting method relative to TBP protein; format: functional; method in brief: as §3
RAW264.7 [21] = assay: Inhibition of RANKL-induced NFATc1 protein expression in mouse RAW264.7 cells nuclear extracts assessed as NFATc1 level at […] pre-treated for 1 hr before RANKL stimulation measured after 24 hrs by Western blotting method relative to TBP protein; format: functional
RAW264.7 [22] = assay: Inhibition of RANKL-induced bone resorption in mouse RAW264.7 cells incubated for 4 days by toluidine blue staining based pit formation assay; format: functional, cell-based
Method in brief: (§4)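 Seeded at 1 × 10⁴/well onto dentine slices in α-MEM/10% FBS with 100 ng/mL RANKL plus compound. Medium with compound renewed every 2 days. On day 4, cells removed with 1 M ammonium hydroxide, slices stained with 0.1% toluidine blue, pits imaged by light microscopy. Resorbed area expressed as fraction of total area; significance versus the RANKL-only group.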

RAW264.7 [23] = assay: Inhibition of RANKL-induced bone resorption in mouse RAW264.7 cells assessed as reduction in resorbed area at 2.5 to 10 uM incubated for 4 days by toluidine blue staining based pit formation assay; format: functional, cell-based; method in brief: as §4
[24] = Toxicity in mouse MC3T3-E1 cells assessed as effect on osteoblast differentiation by measuring ALP activity at […] incubated for 14 days in presence of beta-glycerol phosphate and ascorbic acid; format: cell-based; settings: mc3t3-e1, 336 h
[25] = Toxicity in mouse MC3T3-E1 cells assessed as effect on osteoblast differentiation by measuring ECM calcification activity at […] incubated for 14 days in presence of beta-glycerol phosphate and ascorbic acid by Alizarin red S staining method; format: cell-based; settings: mc3t3-e1, 336 h

| SMILES | viability at 24 h, 10 µM [1] | CC50 at 24 h [2] | Activity (RAW264.7 [3]) | pIC50 (RAW264.7 [4]) | Activity (RAW264.7 [5]) | Activity (RAW264.7 [6]) | Activity (RAW264.7 [7]) | inhibition (RAW264.7 [9]) | pIC50 (RAW264.7 [9]) | inhibition (RAW264.7 [10]) | inhibition (RAW264.7 [11]) | inhibition (RAW264.7 [12]) | inhibition (RAW264.7 [13]) | inhibition (RAW264.7 [14]) | inhibition (RAW264.7 [15]) | inhibition (RAW264.7 [16]) | inhibition (RAW264.7 [17]) | fold change (FC) (RAW264.7 [18]) | fold change (FC) (RAW264.7 [19]) | fold change (FC) (RAW264.7 [20]) | further results |
| --- | --- | --- | --- | --- | --- | --- | --- | --- | --- | --- | --- | --- | --- | --- | --- | --- | --- | --- | --- | --- | --- |
| O=c1oc2ccccc2c(=O)n1-c1ccc(I)cc1F | 91.4% | 23.6 µM | 1.8% | 5.31 | Non-toxic | 49.1% | 29.1% | Dose-dependent effect | 5.14 | Active | Active | Active | Dose-dependent effect | Dose-dependent effect | Dose-dependent effect | Dose-dependent effect | Dose-dependent effect | 0.75 | 0.58 | 0.76 | Activity (RAW264.7 [8]): 74.1%; fold change (FC) (RAW264.7 [21]): 0.72; inhibition (RAW264.7 [22]): Dose-dependent effect; inhibition (RAW264.7 [23]): Active; Activity [24]: Non-toxic; Activity [25]: Non-toxic |
| O=c1oc2ccccc2c(=O)n1-c1ccc(Cl)cc1F | 97.9% | 26.5 µM | 19.7% | 5.15 | Non-toxic | 74.6% | 45.9% | Dose-dependent effect | 4.97 | Active | Active | Active | Dose-dependent effect | Dose-dependent effect | Dose-dependent effect | Dose-dependent effect | Dose-dependent effect | 0.77 | 0.73 | 0.99 | fold change (FC) (RAW264.7 [21]): 0.76; inhibition (RAW264.7 [22]): Dose-dependent effect; inhibition (RAW264.7 [23]): Active; Activity [24]: Non-toxic; Activity [25]: Non-toxic |
